Assay results published in ChEMBL document CHEMBL3045671, “Non-imidazole histamine H3 ligands: part V. synthesis and preliminary pharmacological investigation of 1-[2-thiazol-4-yl- and 1-[2-thiazol-5-yl-(2-aminoethyl)]-4-n-propylpiperazine derivatives” (Med Chem Res, 2013).

Biological target: Histamine H3 receptor (Cavia porcellus, UniProt Q9JI35)
Experiment: Antagonist activity at H3 receptor in Cavia porcellus (guinea pig) jejunum assessed as inhibition of electrically evoked muscle contraction
Details: read-out: pA2 (converted)
Outline: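 Segments under 1.0 g tension, isotonic recording; 1 h equilibration with washes every 10 min. Field-stimulated maximally (15–20 V) at 0.1 Hz, 0.5 ms rectangular pulses. After 30 min stimulation, cumulative (R)-α-methylhistamine curves (half-log steps) run with pyrilamine 1 × 10⁻⁵ mol/L in bath. The curve was repeated 20 min after the test compound was added, with pyrilamine given beforehand.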

Chain of Histamine H3 receptor (Cavia porcellus, UniProt Q9JI35) (Q9JI35 whole entry): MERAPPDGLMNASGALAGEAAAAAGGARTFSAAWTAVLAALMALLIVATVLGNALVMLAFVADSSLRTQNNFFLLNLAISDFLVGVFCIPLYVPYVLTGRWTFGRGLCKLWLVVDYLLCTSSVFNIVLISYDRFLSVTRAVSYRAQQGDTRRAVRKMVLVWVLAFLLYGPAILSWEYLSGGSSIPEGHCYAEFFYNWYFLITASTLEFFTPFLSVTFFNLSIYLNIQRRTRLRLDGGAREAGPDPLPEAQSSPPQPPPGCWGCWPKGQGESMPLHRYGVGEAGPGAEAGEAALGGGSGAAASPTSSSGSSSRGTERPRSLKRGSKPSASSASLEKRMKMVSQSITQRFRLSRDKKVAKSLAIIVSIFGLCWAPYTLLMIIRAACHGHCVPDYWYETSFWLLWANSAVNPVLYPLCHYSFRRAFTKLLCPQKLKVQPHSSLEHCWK

| Kb [nM] | SMILES |
| --- | --- |
| 204 | CCCN1CCN(c2nc(CCN(C)CCCCCc3ccccc3)cs2)CC1 |
| 155 | CCCN1CCN(c2nc(CCN(C)CCc3ccccc3)cs2)CC1 |
| 2240 | CCCN1CCN(c2nc(CCN(C)C(=O)c3ccccc3)cs2)CC1 |
| 75.9 | CCCN1CCN(c2nc(CCN(C)Cc3ccccc3)cs2)CC1 |
| 191 | CCCN1CCN(c2nc(CCN(C)CCCCc3ccccc3)cs2)CC1 |
| 120 | CCCN(C)CCc1csc(N2CCN(CCC)CC2)n1 |
| 24.5 | CCCN1CCN(c2ncc(CCN(C)CCc3ccccc3)s2)CC1 |
| 245 | CCCN1CCN(c2nc(CCN(C)CCCc3ccccc3)cs2)CC1 |
| 174 | CCCN1CCN(c2nc(CCN(C)C)cs2)CC1 |

The remaining lines, values behind:

| SMILES | Kb [nM] |
| --- | --- |
| CCCN1CCN(c2ncc(CCN(C)C(=O)c3ccccc3)s2)CC1 | 35.5 |
| CCCN1CCN(c2ncc(CCN(C)C(=O)c3ccc(C)cc3)s2)CC1 | 24.5 |
| CCCN1CCN(c2ncc(CCN(C)C(=O)c3ccc([N+](=O)[O-])cc3)s2)CC1 | 17.4 |
| CCCN1CCN(c2nc(CCN(C)C(=O)c3ccc(C)cc3)cs2)CC1 | 1580 |
| CCCN1CCN(c2nc(CCN(C)C(=O)c3ccc([N+](=O)[O-])cc3)cs2)CC1 | 933 |
| CCCN1CCN(c2nc(CCN(C)C(=O)c3ccc(Cl)cc3)cs2)CC1 | 589 |
| CCCN1CCN(c2ncc(CCN(C)C(=O)c3ccc(Cl)cc3)s2)CC1 | 18.6 |

Biological target: Histamine H3 receptor (Rattus norvegicus, UniProt Q9QYN8)
Experiment: Binding affinity to Rattus norvegicus (rat) H3 receptor
Details: not given

Chain of Histamine H3 receptor (Rattus norvegicus, UniProt Q9QYN8) (Q9QYN8 whole entry): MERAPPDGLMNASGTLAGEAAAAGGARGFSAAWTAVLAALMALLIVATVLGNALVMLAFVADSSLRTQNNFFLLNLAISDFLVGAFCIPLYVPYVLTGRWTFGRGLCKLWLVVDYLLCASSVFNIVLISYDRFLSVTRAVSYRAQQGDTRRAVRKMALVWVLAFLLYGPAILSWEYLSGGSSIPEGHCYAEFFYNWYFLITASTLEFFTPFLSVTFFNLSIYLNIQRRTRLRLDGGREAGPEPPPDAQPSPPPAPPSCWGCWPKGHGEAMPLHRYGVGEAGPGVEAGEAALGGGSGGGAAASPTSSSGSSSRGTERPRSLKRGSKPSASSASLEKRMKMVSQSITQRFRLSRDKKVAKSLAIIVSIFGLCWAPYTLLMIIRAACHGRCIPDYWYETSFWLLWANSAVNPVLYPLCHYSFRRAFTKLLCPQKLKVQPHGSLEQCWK

| SMILES | Ki [nM] |
| --- | --- |
| O=C(c1ccc(OCCCN2CCCCC2)cc1)C1CC1 | 4 |
